Test results reported in ChEMBL document CHEMBL1949524, “Chiral indolo[3,2-f][3]benzazecine-type dopamine receptor antagonists: synthesis and activity of racemic and enantiopure derivatives” (J Med Chem, 2011).
pKi: −log10 of the molar value. Active and inactive are the calls of the source. The rule behind the calls is not given here.

Key:
D(1B) dopamine receptor = D(1B) dopamine receptor (Homo sapiens, UniProt P21918); assay: Displacement of [3H]SCH23390 from human dopamine D5 receptor expressed in human HEK293 cells; format: cell-based
D(1B) dopamine receptor, sequence (P21918 whole entry): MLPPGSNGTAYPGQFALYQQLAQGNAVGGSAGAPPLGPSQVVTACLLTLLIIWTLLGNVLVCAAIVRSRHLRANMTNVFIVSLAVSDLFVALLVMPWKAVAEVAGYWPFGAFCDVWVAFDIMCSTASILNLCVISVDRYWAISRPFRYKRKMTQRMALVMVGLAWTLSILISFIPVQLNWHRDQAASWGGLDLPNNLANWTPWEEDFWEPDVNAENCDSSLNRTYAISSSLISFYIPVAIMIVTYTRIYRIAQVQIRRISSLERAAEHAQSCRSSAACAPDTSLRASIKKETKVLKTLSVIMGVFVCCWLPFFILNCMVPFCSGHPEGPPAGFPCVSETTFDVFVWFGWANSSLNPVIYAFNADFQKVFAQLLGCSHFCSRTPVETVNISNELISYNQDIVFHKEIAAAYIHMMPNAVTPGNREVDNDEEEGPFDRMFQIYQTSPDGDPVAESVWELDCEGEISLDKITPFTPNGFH
How it was run: (§1)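 Radioligand binding at human receptors, with Ki as the read-out. Ki is the mean (±SEM) of two to three experiments, each run in triplicate.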

D(1A) dopamine receptor [1] = biological target: T1, D(1A) dopamine receptor (Homo sapiens, UniProt P21728); assay: Antagonist activity at human dopamine D1 receptor expressed in HEK293 cells assessed as inhibition of SKF38393-induced Ca2+ influx by fluorescence analysis; format: functional, cell-based
T1 sequence (P21728 whole entry): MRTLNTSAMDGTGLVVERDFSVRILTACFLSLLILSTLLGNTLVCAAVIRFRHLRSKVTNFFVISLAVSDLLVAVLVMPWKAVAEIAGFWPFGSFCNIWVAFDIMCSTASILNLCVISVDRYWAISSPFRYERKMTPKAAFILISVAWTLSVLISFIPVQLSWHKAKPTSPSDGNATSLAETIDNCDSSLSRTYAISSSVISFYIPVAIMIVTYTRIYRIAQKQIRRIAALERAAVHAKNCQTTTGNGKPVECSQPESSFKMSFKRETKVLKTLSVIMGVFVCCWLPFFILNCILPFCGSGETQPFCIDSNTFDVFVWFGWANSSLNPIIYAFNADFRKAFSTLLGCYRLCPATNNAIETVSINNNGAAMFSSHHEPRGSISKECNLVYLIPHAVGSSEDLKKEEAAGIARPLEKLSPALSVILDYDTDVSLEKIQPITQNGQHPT
How it was run: (§2)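 HEK293 cells stably expressing the relevant dopamine receptor were loaded with a fluorescent dye and preincubated with rising concentrations of test compound. Agonist was then added: SKF 38393 for D1, quinpirole for D2. Ca2+-induced fluorescence was read on a microplate reader.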

D(3) dopamine receptor = D(3) dopamine receptor (Homo sapiens, UniProt P35462); assay: Displacement of [3H]spiperone from human dopamine D3 receptor expressed in human HEK293 cells; format: cell-based; how it was run: as §1
D(3) dopamine receptor, sequence (P35462 whole entry): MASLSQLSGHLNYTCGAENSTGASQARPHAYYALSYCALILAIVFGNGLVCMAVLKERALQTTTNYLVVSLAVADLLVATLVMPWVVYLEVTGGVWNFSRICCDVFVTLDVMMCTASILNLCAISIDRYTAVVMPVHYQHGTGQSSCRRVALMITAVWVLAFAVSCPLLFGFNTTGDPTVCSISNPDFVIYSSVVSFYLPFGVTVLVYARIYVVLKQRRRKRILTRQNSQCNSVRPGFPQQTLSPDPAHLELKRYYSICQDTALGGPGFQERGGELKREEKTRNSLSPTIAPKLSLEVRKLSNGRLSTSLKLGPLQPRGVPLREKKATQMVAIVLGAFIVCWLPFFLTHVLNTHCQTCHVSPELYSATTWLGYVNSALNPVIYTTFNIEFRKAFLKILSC

D(2) dopamine receptor [2] = biological target: T2, D(2) dopamine receptor (Homo sapiens, UniProt P14416); assay: Antagonist activity at human dopamine D2L receptor expressed in HEK293 cells assessed inhibition of as quinpirole-induced Ca2+ influx by fluorescence analysis; format: functional, cell-based; how it was run: as §2
T2 sequence (P14416 whole entry): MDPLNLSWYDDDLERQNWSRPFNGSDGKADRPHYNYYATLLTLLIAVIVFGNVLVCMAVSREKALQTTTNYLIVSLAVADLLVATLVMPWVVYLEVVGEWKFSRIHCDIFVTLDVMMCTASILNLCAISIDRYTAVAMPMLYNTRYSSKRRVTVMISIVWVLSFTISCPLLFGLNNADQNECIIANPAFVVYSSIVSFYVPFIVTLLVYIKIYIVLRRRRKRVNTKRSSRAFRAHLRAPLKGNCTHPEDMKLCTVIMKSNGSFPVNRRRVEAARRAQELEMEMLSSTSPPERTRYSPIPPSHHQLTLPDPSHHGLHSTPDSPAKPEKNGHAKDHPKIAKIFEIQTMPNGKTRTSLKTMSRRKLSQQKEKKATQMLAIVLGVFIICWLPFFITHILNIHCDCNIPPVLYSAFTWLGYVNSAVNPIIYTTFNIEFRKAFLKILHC

D(1A) dopamine receptor [3] = biological target: T1, D(1A) dopamine receptor; assay: Displacement of [3H]SCH23390 from human dopamine D1 receptor expressed in human HEK293 cells; format: cell-based; how it was run: as §1
D(2) dopamine receptor [4] = biological target: T2, D(2) dopamine receptor; assay: Displacement of [3H]spiperone from human dopamine D2L receptor expressed in human HEK293 cells; format: cell-based; how it was run: as §1
D(4) dopamine receptor = biological target: T3, D(4) dopamine receptor (Homo sapiens, UniProt P21917); assay: Displacement of [3H]spiperone from human dopamine D4.4 receptor expressed in CHO cells; format: cell-based; how it was run: as §1
T3 sequence (P21917 whole entry): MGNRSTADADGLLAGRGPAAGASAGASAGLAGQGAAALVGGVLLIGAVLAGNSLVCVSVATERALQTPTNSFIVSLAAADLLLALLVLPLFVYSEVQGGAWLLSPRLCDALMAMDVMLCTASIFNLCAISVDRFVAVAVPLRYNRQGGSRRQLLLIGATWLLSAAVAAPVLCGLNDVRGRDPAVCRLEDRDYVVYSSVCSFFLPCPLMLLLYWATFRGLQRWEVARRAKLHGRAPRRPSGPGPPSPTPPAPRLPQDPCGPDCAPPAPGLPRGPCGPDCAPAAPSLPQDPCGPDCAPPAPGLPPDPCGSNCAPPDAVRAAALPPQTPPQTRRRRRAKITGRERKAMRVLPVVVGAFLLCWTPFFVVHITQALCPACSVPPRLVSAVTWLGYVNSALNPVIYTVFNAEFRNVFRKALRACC

Row | Compound | pKi (D(1B) dopamine receptor) | inhibition (D(1A) dopamine receptor [1]) | pKi (D(3) dopamine receptor) | inhibition (D(2) dopamine receptor [2]) | pKi (D(1A) dopamine receptor [3]) | pKi (D(2) dopamine receptor [4]) | pKi (D(4) dopamine receptor)
1 | C[C@@H]1Cc2c([nH]c3ccccc23)Cc2ccccc2CCN1C | 6.41 | Active | < 5.00 | Active | 6.19 | < 5.00 | < 5.00
2 | CN1CCc2ccccc2Cc2[nH]c3ccccc3c2C[C@@H]1CO | 7.94 | Active | 6.17 | Active | 7.99 | 6.57 | 6.39
3 | CN1CCc2ccccc2Cc2[nH]c3ccccc3c2CC1C(=O)O (racemic) | 6.18 | Active | < 5.00 | Active | < 5.00 | < 5.00 | < 5.00
4 | CN1CCc2ccccc2Cc2[nH]c3ccccc3c2C[C@H]1CO | 7.04 | Active | 5.33 | Active | 6.94 | 5.53 | 5.31
5 | C[C@H]1Cc2c([nH]c3ccccc23)Cc2ccccc2CCN1C | 8.36 | Active | 6.52 | Active | 8.21 | 7.07 | 7.19
